The results in this text go back to ChEMBL document CHEMBL1157473, “Identification of 4-benzylamino-2-[(4-morpholin-4-ylphenyl)amino]pyrimidine-5-carboxamide derivatives as potent and orally bioavailable STAT6 inhibitors” (Bioorg Med Chem, 2008).

The pKa is the negative logarithm of the acid dissociation constant. A high value points to a group that holds its proton tightly. As a reminder, the bioavailability is the share of a dose that reaches the circulation, judged against a reference dose that is usually intravenous. Read a low bioavailability as poor availability. For orientation: IC50 means the concentration that gives 50% inhibition. Lower therefore signals greater potency in that assay. One may read the Vd as a proportionality between amount in the body and measured concentration, not a real space. The low end stands for confinement near the circulation, the high end for extensive tissue distribution. In general, clearance refers to the volume of plasma or blood freed of the substance per unit of time. Low readings indicate inefficient removal, high ones efficient removal. As a reminder, the half-life is how long it takes for the measured level to halve. Low values mean fast loss, high ones slow loss.

Test system in the first data set: not listed separately
Description: Dissociation constant, pKa of the compound. In kind it is physicochemical.
Details: not given
For the molecule `Oc1c(Cl)cccc1Cl` [2,6-DICHLOROPHENOL], the pKa stood at 7.15.

`Oc1ccccc1Cl` [2-CHLOROPHENOL]: the pKa was determined as 9.13.

Test system in another data set: not listed separately
Description: Oral bioavailability in BALB/c mouse at 10 mg/kg. To be noted: in vivo. Type of data set: ADME, organism-based. In a few lines:
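Oral dose of 10 mg/kg in 0.5% methylcellulose (10 mL/kg) to overnight-fasted 8-week-old female Balb/c mice, against a 1 mg/kg iv dose. Blood was sampled from the vena cava at 0.25 to 24 h. Plasma was assayed by solid-phase extraction and HPLC-MS-MS.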
`NC(=O)c1cnc(NCCc2cc(Cl)c(O)c(Cl)c2)nc1NCc1ccccc1` gave a bioavailability of 1%.

The target in another data set is T1, Signal transducer and activator of transcription 6 (Homo sapiens, UniProt P42226).
T1 sequence (P42226 whole entry): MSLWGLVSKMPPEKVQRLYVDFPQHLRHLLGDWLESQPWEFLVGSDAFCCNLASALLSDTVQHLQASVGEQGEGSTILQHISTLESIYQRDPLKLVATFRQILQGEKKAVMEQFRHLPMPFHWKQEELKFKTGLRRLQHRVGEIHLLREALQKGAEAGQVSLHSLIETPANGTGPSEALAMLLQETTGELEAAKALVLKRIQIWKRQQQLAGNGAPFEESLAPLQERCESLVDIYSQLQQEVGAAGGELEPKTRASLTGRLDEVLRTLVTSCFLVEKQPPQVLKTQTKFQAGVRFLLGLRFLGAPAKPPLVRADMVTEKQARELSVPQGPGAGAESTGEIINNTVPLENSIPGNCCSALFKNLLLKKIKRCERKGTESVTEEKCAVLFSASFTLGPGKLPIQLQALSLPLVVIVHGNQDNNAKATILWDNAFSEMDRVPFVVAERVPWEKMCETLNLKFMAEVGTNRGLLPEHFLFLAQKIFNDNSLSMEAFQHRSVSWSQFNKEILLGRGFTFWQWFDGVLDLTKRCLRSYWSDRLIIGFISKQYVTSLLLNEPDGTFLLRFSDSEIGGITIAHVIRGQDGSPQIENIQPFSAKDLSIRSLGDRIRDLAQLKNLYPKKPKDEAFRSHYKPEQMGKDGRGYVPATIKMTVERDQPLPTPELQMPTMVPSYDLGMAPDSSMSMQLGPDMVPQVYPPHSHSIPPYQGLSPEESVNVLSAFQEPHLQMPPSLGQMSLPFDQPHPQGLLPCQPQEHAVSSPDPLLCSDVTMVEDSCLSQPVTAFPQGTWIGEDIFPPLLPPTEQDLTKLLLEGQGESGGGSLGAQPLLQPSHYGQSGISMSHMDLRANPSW
Description: Inhibition of STAT6 activation in FW4 reporter cells. Type of data set: cell-based.
Details: not given
For `NC(=O)c1cnc(Nc2ccc(N3CCC(O)C3)cc2)nc1NCc1ccccc1` (stereo not drawn), it took 98 nM to reach half-maximal inhibition (IC50).

`NC(=O)c1cnc(Nc2ccc(N3CCCC3)cc2)nc1NCc1ccccc1`: half-maximal inhibition (IC50) required 650 nM.

For `NC(=O)c1cnc(Nc2ccc(N3CCCCC3)cc2)nc1NCc1ccccc1`, the IC50 was 120 nM.

In turn, `NC(=O)c1cnc(Nc2ccc(CCO)cc2)nc1NCc1ccccc1` showed an IC50 of 95 nM.

With `NC(=O)c1cnc(Nc2ccc(CCCO)cc2)nc1NCc1ccccc1`, the IC50 worked out at 81 nM.

`COc1ccccc1CNc1nc(Nc2ccc(N3CCOCC3)cc2)ncc1C(N)=O` returned an IC50 of 8.2 nM.

Regarding `CN1CCN(c2ccc(Nc3ncc(C(N)=O)c(NCc4ccccc4)n3)cc2)CC1`, half-maximal inhibition (IC50) required 6.2 nM.

In the case of `NC(=O)c1cnc(Nc2ccc(N3CCOCC3)cc2)nc1NCc1ccccc1F`, the IC50 is 1.4 nM.

`NC(=O)c1cnc(Nc2ccc(N3CCOCC3)cc2)nc1NCc1ccc(F)cc1` returned an IC50 of 650 nM.

Regarding `NC(=O)c1cnc(Nc2ccc(N3CCNCC3)cc2)nc1NCc1ccccc1`, the IC50 came out at 7 nM.

`NC(=O)c1cnc(Nc2ccc(N3CCOCC3)cc2)nc1NCc1ccccc1O`: the IC50 is 22 nM.

For `NC(=O)c1cnc(Nc2ccc(N3CCOCC3)cc2)nc1NCc1ccccc1Cl`, half-maximal inhibition (IC50) was put at 7.9 nM.

`NC(=O)c1cnc(Nc2ccc(N3CCOCC3)cc2)nc1NCc1cccc(Cl)c1`: the IC50 turned out to be 36 nM.

The molecule `NC(=O)c1cnc(Nc2ccc(N3CCOCC3)cc2)nc1NCc1cccc(C(F)(F)F)c1` came in with an IC50 of 130 nM.

`COc1cccc(CNc2nc(Nc3ccc(N4CCOCC4)cc3)ncc2C(N)=O)c1`: the IC50 came to 25 nM.

`CSc1ccccc1CNc1nc(Nc2ccc(N3CCOCC3)cc2)ncc1C(N)=O` showed an IC50 of 23 nM.

As to `NC(=O)c1cnc(Nc2ccc(N3CCOCC3)cc2)nc1NCc1cc(F)cc(F)c1`, the IC50 is 5.5 nM.

The molecule `NC(=O)c1cnc(Nc2ccc(N3CCOCC3)cc2)nc1NCc1cccc(O)c1` showed an IC50 of 19 nM.

Consider `NC(=O)c1cnc(Nc2ccc(N3CCOCC3)cc2)nc1NCc1ccccc1N`, for which the IC50 was determined as 310 nM.

Regarding `NC(=O)c1cnc(Nc2ccc(N3CCOCC3)cc2)nc1NCc1ccc(F)cc1F`, the IC50 was 310 nM.

`NC(=O)c1cnc(Nc2ccc(N3CCOCC3)cc2)nc1NCc1cc(F)ccc1F` yielded an IC50 of 1.6 nM.

Molecule `NC(=O)c1cnc(Nc2ccc(N3CCOCC3)cc2)nc1NCc1ccccc1C(F)(F)F` displayed an IC50 of 25 nM.

In turn, `Cc1ccccc1CNc1nc(Nc2ccc(N3CCOCC3)cc2)ncc1C(N)=O` displayed an IC50 of 11 nM.

`NC(=O)c1cnc(Nc2ccc(N3CCOCC3)cc2)nc1NCc1cccc(F)c1` came in with an IC50 of 1.8 nM.

`CS(=O)(=O)c1ccccc1CNc1nc(Nc2ccc(N3CCOCC3)cc2)ncc1C(N)=O`: 2000 nM corresponded to half-maximal inhibition (IC50).

In turn, `CN1CCC(c2ccc(Nc3ncc(C(N)=O)c(NCc4ccccc4)n3)cc2)CC1` showed an IC50 of 17 nM.

In turn, `NC(=O)c1cnc(Nc2ccc(N3CCC(O)CC3)cc2)nc1NCc1ccccc1` registered an IC50 of 16 nM.

`NC(=O)c1cnc(NCCc2cc(Cl)c(O)c(Cl)c2)nc1NCc1ccccc1` registered an IC50 of 61 nM.

`NC(=O)c1cnc(Nc2ccc(N3CCOCC3)cc2)nc1NCc1cc(F)cc(F)c1F` had an IC50 of 1.8 nM.

`NC(=O)c1cnc(Nc2ccc(N3CCOCC3)cc2)nc1NCc1c(F)cccc1F` yielded an IC50 of 2.2 nM.

For the molecule `NC(=O)c1cnc(Nc2ccc(N3CCOCC3)cc2)nc1NCc1ccccc1[N+](=O)[O-]`, the IC50 came out at 38 nM.

For `CC(=O)Nc1ccccc1CNc1nc(Nc2ccc(N3CCOCC3)cc2)ncc1C(N)=O`, the IC50 was 5200 nM.

For the molecule `NC(=O)c1cnc(Nc2ccc(N3CCOCC3)cc2)nc1NCc1cccc(F)c1F`, the IC50 was determined as 2.1 nM.

Test system in the next data set: not listed separately
Description: Volume of distribution in BALB/c mouse at 1 mg/kg, iv. Also on record: dose 1 mg/kg, route intravenous. In kind it is ADME, organism-based. To be noted: in vivo. In outline: (§1)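 Overnight-fasted 8-week-old female Balb/c mice were given 1 mg/kg by tail-vein injection at 10 mL/kg, in a Cremophor EL/saline-based vehicle. Plasma was extracted by solid-phase extraction and analysed by HPLC-MS-MS.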
Molecule `NC(=O)c1cnc(Nc2ccc(N3CCOCC3)cc2)nc1NCc1ccccc1` returned a Vd of 3.91 L/kg.

`NC(=O)c1cnc(NCCc2cc(Cl)c(O)c(Cl)c2)nc1NCc1ccccc1` yielded a Vd of 0.931 L/kg.

Test system in a further data set: not listed separately
Description: Clearance in BALB/c mouse at 1 mg/kg, iv. In kind it is ADME, organism-based. To be noted: in vivo. Details: dose 1 mg/kg, route intravenous. In outline: as §1
`NC(=O)c1cnc(Nc2ccc(N3CCOCC3)cc2)nc1NCc1ccccc1` had a clearance of 59.6 mL/min/kg.

For the molecule `NC(=O)c1cnc(NCCc2cc(Cl)c(O)c(Cl)c2)nc1NCc1ccccc1`, the clearance was 168 mL/min/kg.

Test system in the next data set: not listed separately
Description: Oral bioavailability in BALB/c mouse at 3 mg/kg. Type of data set: ADME, organism-based. To be noted: in vivo. In outline: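 Mice were 8-week-old female Balb/c, fasted overnight, given 3 mg/kg po in 0.5% methylcellulose (10 mL/kg), with 1 mg/kg iv as reference. Vena cava blood was collected at 0.25 to 24 h. Plasma was extracted by solid-phase extraction and quantified by HPLC-MS-MS.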
The molecule `NC(=O)c1cnc(Nc2ccc(N3CCOCC3)cc2)nc1NCc1ccccc1` returned a bioavailability of 30%.

Test system in another data set: not listed separately
Description: Half life in BALB/c mouse at 1 mg/kg, iv. In kind it is ADME, organism-based. Details: dose 1 mg/kg, route intravenous. Particulars: in vivo. In outline: as §1
Consider `NC(=O)c1cnc(Nc2ccc(N3CCOCC3)cc2)nc1NCc1ccccc1`, for which the half-life is 45.6 min.

`NC(=O)c1cnc(NCCc2cc(Cl)c(O)c(Cl)c2)nc1NCc1ccccc1` showed a half-life of 3.6 min.
